High-throughput results deposited in PubChem BioAssay by several laboratories.
T cell modulator – modulates CD8 T cell binding to vesicles. 2C CD8+ T cell-vesicle binding, flow cytometry; stronger effect = lower value. response (vesicle binding), % at 7 µM. actives 0.068% (n = 330,000). AID 2052;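 active = response, share of CD8 T cells binding vesicles, and their 90th percentile fluorescence all below set limits, cut at about 80% in these data, passing the limit was not always enough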;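 note: values below 100% mean blocked vesicle binding to the CD8+ T cells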
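Material: 2C TCR transgenic mouse naive CD8+ T cells, MACS-purified. Also added: QL9-charged Drosophila Ld/ICAM-1/B7-1 vesicles. Timing: binding 1.5 h at 37 °C. Measured by: high-throughput flow cytometry with anti-B7-1 and anti-CD8 staining. Read-out: percent CD8+ FL2 mean versus row control. Controls: Unloaded micro-vesicles (low), QL9 vesicles with 0.7% DMSO (high).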
NR2E3 ag-1 – agonists of human NR2E3 nuclear receptor; inhibition of corepressor binding, % at 3.98 µM; CHO-S Gal4-NCOR/VP16-NR2E3 two-hybrid, luciferase; actives 0.35% (n = 360,000); Q9Y5X4;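 active = inhibition above the mean of all tested compounds plus 3 SD, cut at about 70% in these data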;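 note: 0% = DMSO with NR2E3 transfected cells and 100% = cells lacking NR2E3 construct; higher means lower luciferase signal from less NR2E3 corepressor binding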
Target sequence (Q9Y5X4 whole entry, looked up, the tested form may be a part): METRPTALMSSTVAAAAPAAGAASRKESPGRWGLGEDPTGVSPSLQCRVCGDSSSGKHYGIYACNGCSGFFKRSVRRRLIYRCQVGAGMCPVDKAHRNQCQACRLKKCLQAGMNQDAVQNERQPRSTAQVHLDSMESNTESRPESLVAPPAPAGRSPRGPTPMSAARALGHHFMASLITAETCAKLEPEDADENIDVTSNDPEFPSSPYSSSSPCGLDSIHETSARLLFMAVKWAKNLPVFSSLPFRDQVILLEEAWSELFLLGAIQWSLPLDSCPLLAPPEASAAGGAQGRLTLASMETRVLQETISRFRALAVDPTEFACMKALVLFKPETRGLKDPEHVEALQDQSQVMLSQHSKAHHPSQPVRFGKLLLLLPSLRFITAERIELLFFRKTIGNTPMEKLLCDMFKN
GAA850 FXN act – frataxin GAA850 promoter activation; HEK293 lucGAA850 FXN promoter luciferase reporter, 24 h; percent of 10 µM SAHA response; activation, % at 6 µM; actives 0.56% (n = 360,000);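 active = activation above the average of all compounds screened plus 3 SD, cutoff fixed separately per campaign, cut at about 7.5% in these data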;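 note: 0% = DMSO wells and 100% = 10 µM SAHA wells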
NR2E3 ag-2 – agonists of human nuclear receptor NR2E3; Q9Y5X4; actives 0.12% (n = 320,000); inhibition of corepressor binding, % at 4.78 µM; GST-NR2E3/biotin-RetCOR TR-FRET, 1536-well;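 active = percent inhibition above the cutoff of mean plus 3 SD of all tested compounds, set per screening campaign, cut at about 20% in these data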;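 note: 0% = DMSO wells and 100% = biotin wells as full block of FRET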
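Test system – NR2E3–RetCOR corepressor complex · Quantity – NR2E3 fusion 1.35 nM · Buffer or medium – Tris pH 7.5 · Incubation – Compound–protein incubation for 5 h at 4 °C · Technique – TR-FRET, Eu(K)-anti-GST donor, streptavidin-D2 acceptor, ex 340, em 617/671 nm · Evaluation – percent inhibition of 671/617 nm emission ratio versus biotin and DMSO controls · Plate – 1536-well format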
Myeloid diff MLP – myeloid differentiation induction | ER-HoxA9 myeloid progenitors, lysozyme-GFP differentiation, flow cytometry | AID 624256 | calls only at 10 µM | actives 1% (n = 360,000);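 active = normalized GFP-positive differentiation at or above the plate's own cutoff, the solvent-only control mean plus 3 SD; inconclusive = no clear call, values can overlap the other calls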;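 note: cells exposed to compound for four days before flow analysis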
GAA30 counter – activates GAA30 frataxin promoter, counter-screen for GAA850 activators | activation, % at 6 µM | AID 588350 | shares compounds with GAA850 FXN act | HEK293 lucGAA30 FXN promoter luciferase, 24 h; DMSO = 0%, 5 µM ipriflavone = 100% | actives 66% (n = 1,900);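 active = mean activation above the mean of solvent-only control wells plus 3 SD, cut at about 22% in these data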;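 note: counterscreen of GAA850 promoter hits where activity marks nonselective or luminescence artifacts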
FXN GAA850 conf – confirmation of GAA850 frataxin (FXN) promoter activators | shares compounds with GAA850 FXN act | actives 86% (n = 1,900) | activation, % at 6 µM | HEK293 lucGAA850 FXN promoter luciferase reporter, 24 h; 100% = activation by SAHA | AID 588351;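 active = mean activation above a set limit taken from the primary screen, cut at about 8% in these data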;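 note: 0% = DMSO wells and 100% = 10 µM SAHA wells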
* hit, by the source's call; i = inactive; ? = inconclusive; . = not tested or not shown; ! = not active in a repeat. Hits are enriched below; roughly 2% of the tested compounds scored in any of these assays.

SMILES	T cell modulator	NR2E3 ag-1	GAA850 FXN act	NR2E3 ag-2	Myeloid diff MLP	GAA30 counter	FXN GAA850 conf
CC(=O)Nc1ccc2nc(C3CC3)n(Cc3ccc(Cl)cc3)c(=O)c2c1	41	-58	4	2	i	.	.
CCC(C)NC(=O)c1cnn2c(C)c3c(nc12)CCCC3 (configuration not stated)	228	-3	7.8*	2	i	18	9.6*
CC(=O)c1ccc(OCC(O)CN2CCN(Cc3ccc4c(c3)OCO4)CC2)cc1 (configuration not stated)	223	10	9.3*!	1	i	22*	6
CCN(C[C@H]1N[C@@](CC)(C(=O)OC)[C@H]2C(=O)N(Cc3ccccc3)C(=O)[C@@H]12)S(=O)(=O)c1ccc(OC(F)(F)F)cc1	228	-13	11*	.	i	21	10*
Cc1cc(C)cc(N(C(=O)CNC(=O)c2cccs2)C(C(=O)NC2CCCC2)c2cccnc2)c1 (configuration not stated)	361	-40	-2	3	i	.	.
O=C1c2cccc3c(N4CCCCC4)ccc(c23)C(=O)N1CCO	706	-61	8.3*	5	i	88*	33*
Cc1ccc(N=c2c([N+](=O)[O-])nn(-c3ccc4c(c3)OCCO4)n2O)c(Cl)c1	188	.	.	-1	.	.	.
Nc1nc(Nc2ccccc2)sc1C(=O)c1ccccc1	404	45	22*	0	i	102*	107*
CC(C)NC(=O)c1ccc(COc2cccc3ccccc23)o1	.	-27	0	.	i	.	.
CCOC(=O)c1c(NC(=O)C(C)OC(=O)C2=COCCO2)sc2c1CCCC2 (configuration not stated)	204	4	3	4	i	.	.
CCC(C)Sc1cc(-c2nc3ccccn3c2NC2CCCCC2)ccc1OC (configuration not stated)	498	5	0	1	i	.	.
CC(C)OP(=O)(c1ccc(N(C)C)cc1)C(Nc1ccccc1)c1ccccc1 (configuration not stated)	182	18	8.0*	2	i	12	13*
Cc1ccc(S(=O)(=O)N(C)C[C@@H]2OCc3ccccc3-c3c(n(C)c4ccccc34)C(=O)N([C@H](C)CO)C[C@@H]2C)cc1	.	-12	13*	.	i	10	8.8*
C/C(=N\NC(=O)C(c1ccccc1)c1ccccc1)c1ccccn1	222	-1	9.6*	2	?	-119	-35
C/C(=N\NC(=O)c1nnn(-c2nonc2N)c1CN(C)c1ccccc1)c1cccnc1	70	31	-1	1	i	.	.
CC(=O)Cn1nnc2sc3c(c2c1=O)CCC(C(C)(C)C)C3 (configuration not stated)	244	-109	8.2*	-1	i	119*	45*
C=C(C)CN(CC)C(=O)CSc1ccc(S(=O)(=O)N2CCN(C)CC2)cn1	.	6	-1	.	i	.	.
N#C/C(=C/c1ccc(-c2cccc([N+](=O)[O-])c2)o1)C(=O)Nc1nc(-c2cccs2)cs1	.	0	3	.	i	.	.
COc1ccc2oc(=Nc3ccccc3)c(-c3nc4ccccc4[nH]3)cc2c1	240	-108	7.9*	1	i	109*	39*
CC1CC(OC(=O)CN2CCCCC2)CC(C)(C)C1 (configuration not stated)	110	.	.	1	.	.	.
CCOC(=O)N1CCN(C(=O)c2ccc(NS(C)(=O)=O)cc2)CC1	364	3	9.4*	0	i	27*	17*
Cc1ccc(S(=O)(=O)/N=C(\N)Nc2nc(C)c3ccc(C)cc3n2)cc1	269	-5	0	2	i	.	.
COc1ccc(C2=Nn3c(nnc3-c3ccccc3)SC2)cc1OC	126	-1	9.5*	-5	i	22*	18*
CCCn1c(/C=N/Nc2nc3ccccc3[nH]2)nc2ccccc21	.	-74	5	.	?	.	.
O=C(C[C@@H]1C/C=C\CC[C@H](Cc2ccc(F)cc2)C(=O)OC[C@@H](Cc2ccccc2)NC1=O)NCCO	280	-22	0	.	i	.	.
SMILES	T cell modulator	NR2E3 ag-1	GAA850 FXN act	NR2E3 ag-2	Myeloid diff MLP	GAA30 counter	FXN GAA850 conf
C[C@H]1CN([C@@H](C)CO)C(=O)c2c(c3ccccc3n2C)-c2ccccc2CO[C@H]1CN(C)Cc1cccc(F)c1	.	-25	12*	.	i	23*	9.9*
CCCNC(=O)c1cc(-c2ccco2)on1	534	-116	22*	3	i	128*	57*
COc1ccc(OC)c(S(=O)(=O)N/N=C\c2ccc3c(c2)OCO3)c1	68	5	3	3	i	.	.
C/C(=N\NC(=O)COc1ccc(C(C)(C)C)cc1)c1ccc(-n2ccnc2)cc1	131	-16	8.5*	-2	i	94*	22*
Cn1ccsc1=NC(=O)c1ccc(S(C)(=O)=O)c([N+](=O)[O-])c1	294	1	10*	5	.	73*	30*
O=[N+]([O-])c1ccc(NCCCNS(=O)(=O)c2ccccc2)c(Cl)c1	267	12	0	0	i	.	.
COc1ccc(-c2c(-c3ccsc3)oc3c2C(O)CCC3)cn1 (configuration not stated)	.	-13	.	.	i	.	.
O=C(c1cccs1)N1CCN(c2ncc(Br)cn2)CC1	i	-18	2	1	i	.	.
CCN(CC)CCOC(=O)c1ccc(N/C=C(/C#N)c2nc(-c3ccc4c(c3)OCO4)cs2)cc1	503	11	4	-3	i	.	.
COc1ccc(OC)c(S(=O)(=O)NC(=O)C2(C)CCN2C(=O)CC2CCCC2)c1 (configuration not stated)	.	7	0	.	i	.	.
C/C=C1\NC(=O)[C@H](C)NC(=O)[C@@H](NC(=O)[C@@H](Cc2ccc(O)cc2)NC(=O)[C@@H](NC(=O)/C(C)=C/C)C(C)C)[C@@H](C)OC(=O)[C@H](CCCCc2ccc(O)cc2)NC(=O)[C@@H](CCC(=O)O)NC1=O	221	-28	1	.	i	.	.
CCN(C[C@H]1N[C@@](C)(C(=O)OC)[C@H]2C(=O)N(Cc3ccccc3)C(=O)[C@@H]12)C(=O)Nc1ccc(F)cc1	251	-13	15*	.	i	25*	6
O=C(c1cc(Cl)cc(Cl)c1)N1CCC2CC1c1cc(N3CCCCC3)ccc12 (configuration not stated)	.	-13	0	.	i	.	.
COC(=O)c1c(NC(=O)c2cccc(S(=O)(=O)N3CCN(C)CC3)c2)sc(C)c1C	588	-12	0	1	i	.	.
COc1ccc(C(=O)Nc2cccc(-c3ccc4nncn4n3)c2)cc1	205	-1	1	4	i	.	.
COc1cc(OC)nc(Nc2nc(C(N)COCc3ccccc3)cs2)n1 (configuration not stated)	.	36	7.6*	.	i	23*	14*
Cc1c(Cc2ccccc2)sc(NC(=O)c2ccco2)c1C(N)=O	225	-29	8.8*	0	i	38*	11*
